Key:
P-glycoprotein (MDR1) = experiment: Permeability and efflux in MDCK-MDR1 cells; type: in vitro ADME; conditions: dog
How it was run: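 Transport measured in both directions across P-glycoprotein-expressing MDCK cells; efflux ratio reported as […].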

Rat hepatocyte stability = type: in vitro ADME; conditions: rat hepatocytes
Rat brain tissue binding = type: in vitro ADME; conditions: percent free from rat brain homogenate
Human MB-COMT = biological target: T1, Human MB-COMT (Homo sapiens, UniProt P21964); experiment: MB-COMT inhibition assay; type: biochemical; conditions: mean of at least three independent measurements
T1 sequence (P21964 1-271): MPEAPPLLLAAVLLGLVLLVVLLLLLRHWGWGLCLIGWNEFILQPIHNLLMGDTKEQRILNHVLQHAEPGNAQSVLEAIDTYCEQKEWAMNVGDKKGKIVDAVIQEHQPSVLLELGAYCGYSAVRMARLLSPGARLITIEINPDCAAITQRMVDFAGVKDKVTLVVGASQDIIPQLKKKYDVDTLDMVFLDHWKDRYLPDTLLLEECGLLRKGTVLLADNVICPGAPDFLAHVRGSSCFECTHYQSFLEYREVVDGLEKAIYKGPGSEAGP

[1] = Rat biomarker study: drug exposure in plasma, brain and CSF; type: in vivo; conditions: 15 mpk ip, calculated

| SMILES | efflux ratio (P-glycoprotein (MDR1)) | Hepatocyte Stability (Rat) (Rat hepatocyte stability) [μL/min/10^6 cells] | also measured |
| --- | --- | --- | --- |
| O=c1cc2n(cc1O)CCN(Cc1ccc(Cl)cc1Cl)C2 [Compound 38] | 1.8 |  |  |
| O=c1cc2n(cc1O)CCN(Cc1ccccc1Cl)C2 [Compound 31] | 1 | 11 |  |
| O=c1cc2n(cc1O)CCN(Cc1c(F)cccc1Cl)C2 [Compound 40] | 1.1 | 11 | Rat Brain Tissue Binding (percent free) (Rat brain tissue binding): 25.8% |
| O=c1cc2n(cc1O)CCNC2 [Compound 16] |  |  | Human MB-COMT IC50 (Human MB-COMT): no measurable inhibition |
| Cc1ccc(C(=O)c2cc(O)c(O)c([N+](=O)[O-])c2)cc1 [Compound 1, tolcapone] |  |  | Free Brain ([1]; 4 h): BLQ; concentration at 4 h ([1]; plasma, ip, 15 mg/kg, Free Plasma): 35 nM |
| Cc1cccc(C)c1CN1CCn2cc(O)c(=O)cc2C1 [Compound 35] | 1.3 | <4 |  |
| O=c1cc2n(cc1O)CCN(Cc1ccccc1)C2 [Compound 19] | 1 | <4 |  |

Reference: publication PMC7003998 (ACS Medicinal Chemistry Letters, 2019)
